# Bioassay records deposited in PubChem by Sanford-Burnham Center for Chemical Genomics.
# In the library only some 0.72% were active in any assay of this set; here they are far more common.
# hIAP activ: human IAP activators, primary screen, biochemical, luminescence, uHTS; AID 2524, 2010; actives 0.16% (n = 330,000); purified human IAP, CDP-Star luminescence, 30 min; stronger effect = higher value; 1 = vehicle-only enzyme, 0 = enzyme-free background; activation factor at 10 µM;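 active = activation factor of the enzyme at least 2-fold when tested at 20 µM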
# Target sequence (P09923 whole entry, looked up): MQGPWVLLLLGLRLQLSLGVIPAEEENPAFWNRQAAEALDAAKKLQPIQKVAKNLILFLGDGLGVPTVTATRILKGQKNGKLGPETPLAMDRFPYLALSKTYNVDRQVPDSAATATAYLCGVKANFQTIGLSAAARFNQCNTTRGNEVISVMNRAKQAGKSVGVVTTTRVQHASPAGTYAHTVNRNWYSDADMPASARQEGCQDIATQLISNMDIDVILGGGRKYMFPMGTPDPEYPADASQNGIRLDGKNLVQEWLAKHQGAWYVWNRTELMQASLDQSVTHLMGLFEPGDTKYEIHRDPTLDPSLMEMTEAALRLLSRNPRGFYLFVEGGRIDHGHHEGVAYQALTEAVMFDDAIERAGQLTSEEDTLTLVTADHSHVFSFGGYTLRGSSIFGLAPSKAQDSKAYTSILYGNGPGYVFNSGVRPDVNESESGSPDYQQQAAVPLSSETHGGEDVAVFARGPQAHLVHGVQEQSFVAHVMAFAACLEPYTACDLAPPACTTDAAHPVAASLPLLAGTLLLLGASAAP
# bIAP inhibitor: bovine intestinal alkaline phosphatase inhibitors, primary screen, selectivity assay for TNAP inhibitor project, biochemical, bovine IAP, CDP-star luminescence; purified bovine IAP, 30 min; inhibition, % at 20 µM; 190,000 tested, under 10 active; AID 1019, 2008;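 active = over 50% inhibition of intestinal alkaline phosphatase at 20 µM in the single-dose screen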
#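 test system = bovine IAP enzyme | medium = DEA buffer 100 mM, pH 9.8, with MgCl2 1.0 mM, ZnCl2 0.02 mM | detection = luminescence | dosing = single compound dose of 20 µM, 2% DMSO final | incubation = 30 min reaction at room temperature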
# bIAP activator: bovine intestinal alkaline phosphatase activators, primary screen, biochemical, bovine IAP, CDP-star luminescence; purified bovine IAP, 30 min; stronger effect = higher value; fold of DMSO-control signal, blank-subtracted; alkaline phosphatase, intestinal [Bos taurus]; actives 0.17% (n = 200,000); AID 1016, 2008; activation factor at 20 µM;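 active = activation factor of 2 or more at 20 µM, a signal rise over negative controls twice the positive control's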
# hIAP block: human IAP inhibitors, primary screen, biochemical, luminescence, uHTS; actives 0.12% (n = 330,000); Intestinal-type alkaline phosphatase (Homo sapiens), P09923; purified IAP, CDP-Star luminescence, 30 min; inhibition, % at 10 µM;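 active = inhibition reaching a set limit with compound at 10 µM in the primary screen, cut at about 35% in these data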
# mIAP inh: inhibitors of mouse IAP, primary screen, biochemical, luminescence, uHTS. inhibition, % at 10 µM. intestinal alkaline phosphatase [Mus musculus]. purified mouse IAP, CDP-Star luminescence, 30 min. actives 0.2% (n = 330,000);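 active = inhibition of at least 40% at 10 µM in the primary screen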
# mIAP activ: activators of mouse IAP, primary screen, biochemical, luminescence, uHTS; intestinal alkaline phosphatase [Mus musculus]; muIAP, CDP-Star luminescence, 30 min; stronger effect = higher value; 1 = vehicle-only enzyme signal, 0 = enzyme-free wells; activation factor at 10 µM; actives 0.24% (n = 330,000);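 active = activation factor of at least 2 at 20 µM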
#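 also added = chemiluminescent substrate CDP-Star | test system = mouse IAP enzyme | signal = chemiluminescence readout | compound = DMSO-dissolved test compounds | incubation = 30 min at room temperature | benchmarks = DMSO wells, no-enzyme wells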
# hIAP act confirm: human IAP activators, confirmation, biochemical, luminescence, single concentration, uHTS hits. shares compounds with hIAP activ. activation (%Activity, negative = activation), % at 8.3 µM. purified IAP, CDP-Star luminescence, 30 min; stronger effect = lower value. actives 10% (n = 880);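 active = at least twofold enzyme activation in any of six single-dose repeats, which the averaged readout prints as negative percent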
# mIAP inh confirm: inhibitors of mouse IAP, confirmation, biochemical, luminescence, single concentration. shares compounds with mIAP inh. purified mouse IAP, CDP-Star luminescence, 30 min. inhibition, % at 10 µM. actives 4.7% (n = 11,000). AID 434971, 2010;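 active = inhibition of at least 40% at 10 µM in either of the two replicates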
# Hits are given with their value; – = inactive; · = no result given.
SMILES,hIAP activ,bIAP inhibitor,bIAP activator,hIAP block,mIAP inh,mIAP activ,hIAP act confirm,others
Cc1ccc(CNC(=O)c2cc(-c3cc(C)cc(C)c3O)n[nH]2)cc1,–,·,·,–,–,–,·,
CC(=O)Nc1ccc(C(=O)NC2CCSc3ccccc32)cc1 (stereo not drawn),–,·,·,–,–,–,·,
COc1ccc(C(C(=O)NC2CCCC2)N(Cc2cccnc2)C(=O)Cc2cccs2)cc1OC (stereo not drawn),–,·,·,–,–,–,·,
O=Cc1cccc(OC(=O)/C=C/c2ccco2)c1,–,·,·,–,48.6,–,·,mIAP inh confirm=57.4
CC(C)(C)OC(=O)NCCCC[C@H](NC(=O)c1[nH]cnc1C(=O)Nc1ccc(CNC(=O)OC(C)(C)C)cc1)C(=O)OC(C)(C)C,2.7,·,·,–,–,–,–,
O=C1CC(c2ccc(O)c(O)c2)Oc2cc(O)cc(O)c21 (stereo not drawn),–,·,·,44.2,56.2,–,–,mIAP inh confirm=52.6
CC1=NN(c2ccccc2)C(=O)/C1=C/N(C)C,–,·,·,–,–,–,·,
Cc1ccc(/C=C2\SC(=S)N(C3CCS(=O)(=O)C3)C2=O)cc1 (stereo not drawn),–,–,–,–,–,–,·,
Cn1cc(C(=O)N2CCc3ccccc32)cn1,2.1,–,–,–,–,–,–,
O=C(C[n+]1ccccc1)Nc1ccccc1C(F)(F)F,–,·,·,–,–,–,·,
Cc1ccc2occ(/C=N/NC(=O)c3ccncc3)c(=O)c2c1,2.31,·,·,–,–,–,–,
CCOC(=O)CSc1nc2c(c(=O)[nH]c(=O)n2C)n1CCc1ccccc1,–,–,–,–,–,–,·,
O=C(NCC(F)(F)F)Nc1cccnc1,–,–,–,54.0,–,–,–,
CCOC(=O)/C(=N/Nc1ccccc1)c1csc(Nc2ccccc2)n1,–,–,–,–,–,–,·,
COc1ccc(NC(=O)C2CCN(S(=O)(=O)c3ccc(C)cc3)CC2)cc1OC,–,–,–,–,–,–,·,
CCOc1c(Br)cc(/C=C(\C#N)C(=O)NC2CC2)cc1OC,–,·,·,41,–,–,–,
O=C(CCC1CCCN(C2C3CC4CC(C3)CC2C4)C1)NCc1ccc(F)c(F)c1 (stereo not drawn),–,–,–,–,–,–,·,
Cn1cc(CN2CCC(C(=O)Nc3cccc(-c4cccc(F)c4)c3)CC2)cn1,2.54,·,·,–,–,2.3,–,mIAP inh confirm=–
COc1ccc(OCCNC(=O)Nc2cc(F)c(F)cc2Cl)cc1,–,–,–,–,–,–,·,
CCOc1ccc(/C=N/NC(=O)c2[nH]ncc2Br)c(O)c1,2.1,–,–,–,–,–,-294,
Cc1ccc(C(=O)Nc2ncccc2C)cc1S(=O)(=O)N1CCCCC1,–,·,·,–,–,–,·,
O=C(Cc1ccc(Br)cc1)Nc1nc2ccccc2[nH]1,–,·,·,–,–,–,·,
CC(C)c1ccc(NC(=O)C2CC(=O)Nc3nc4ccccc4n32)cc1 (stereo not drawn),2.37,·,·,–,–,2.89,–,mIAP inh confirm=–
Cc1ccc(NC(=O)C2CC(=O)n3c(nc4ccccc43)N2)cc1C (stereo not drawn),2.15,·,·,–,–,3.51,–,mIAP inh confirm=–
COc1ccc(C)cc1CN(C)c1ccc(S(=O)(=O)N2CCN(C)CC2)cn1,–,·,·,–,–,–,·,
SMILES,hIAP activ,bIAP inhibitor,bIAP activator,hIAP block,mIAP inh,mIAP activ,hIAP act confirm,others
Cc1cccc(-n2ncc3c(NCc4ccco4)ncnc32)c1,–,–,–,–,–,–,·,
COc1ccccc1N(C)C(=O)c1cc(S(=O)(=O)N2CCCC2)cn1C,–,·,·,–,–,–,·,
O=C(Nc1cc(Cl)ccc1-n1cncn1)c1ccc(Br)o1,–,·,·,–,–,–,·,
O=C(c1ccco1)N1CCN(Cc2cc(=O)c(OCc3ccc([N+](=O)[O-])cc3)co2)CC1,–,·,·,–,–,–,·,
CCCC(CCC)C(=O)NCCN1CCOCC1,–,–,–,39,–,–,–,
CN(CC(=O)Nc1ccccc1Br)C(=O)CNC(=O)c1ccc(Oc2ccccc2)cc1,–,·,·,35,–,–,–,
Cc1cnc(C(=O)N(CC(C)C)c2c(N)n(CC(C)C)c(=O)[nH]c2=O)cn1,–,·,·,–,–,–,·,
CC(C)(C)OC(=O)C[C@@H]1C/C=C\C[C@H](CC(=O)N(CCO)Cc2ccccc2)C(=O)N[C@@H](Cc2c[nH]c3ccccc23)COC1=O,–,·,·,–,–,–,·,
CN(CC(=O)Nc1ccccc1Cl)C(=O)COC(=O)c1cnccn1,–,·,·,35,–,–,–,
O=C(/C=C/c1ccc(O)c(O)c1)NC(=O)c1ccccc1O,–,·,·,56.8,48.1,–,–,mIAP inh confirm=59.3
CCOC(=O)C1CCN(CC(O)COc2ccc(C(=O)CC)cc2)CC1 (stereo not drawn),–,–,–,36,–,–,–,
Cc1c(CN2CCC(C(=O)Nc3cccc(-c4cccc(Cl)c4)c3)CC2)cnn1C,6.44,·,·,–,–,5.02,–,mIAP inh confirm=–
N#CCC(=O)NNC(=S)NC(=O)C(c1ccccc1)c1ccccc1,–,–,–,–,–,–,·,
O=C(O)C1C2CCC(O2)C1C(=O)Nc1cnn(Cc2ccccc2)c1 (stereo not drawn),–,–,–,–,–,–,·,
CCC1CCC(C(=O)NNC(=O)c2cc(-c3ccco3)[nH]n2)CC1 (stereo not drawn),2.05,–,–,–,54.8,–,–,mIAP inh confirm=59.7
C[C@H](NC(=O)c1nc[nH]c1C(=O)N1CCc2ccccc2C1)C(=O)OC(C)(C)C,2.71,·,·,–,–,–,–,
Cc1ccc(-c2[nH]ncc2C(=O)c2ccc(Br)cc2)c(O)c1,2,·,·,–,–,–,–,
CCN(CC(=O)Nc1c(F)cccc1F)C(=O)c1cccc(-n2cnnn2)c1,–,·,·,–,–,–,·,
O=C(NN1C(=O)/C(=C/c2ccc(O)cc2)SC1=S)c1ccccc1O,–,·,·,35.8,40.1,–,–,mIAP inh confirm=55.7
Cc1cnc(C(=O)NNC(=O)c2ccc(Br)cc2)cn1,2.22,·,·,–,–,–,–,
COc1cc(C)c(CN2CCN(S(=O)(=O)c3ccc(Cl)s3)CC2)cc1OC,–,·,·,–,–,–,·,
Cc1nn(C(C)C)c(C)c1CN1CCC(C(=O)Nc2cccc(-c3cccc(F)c3)c2)CC1,11,·,·,–,–,4.73,–,mIAP inh confirm=–
C/C=C(\C)C(=O)NCCN1C2=NC[C@@H](Cc3ccccc3)N2C[C@@H]1Cc1ccc(OC)cc1,–,·,·,–,–,–,·,
CCN1CCN(c2ccc(S(=O)(=O)N3CCOCC3)cc2NC(=O)C(C)Oc2ccc(Cl)cc2)CC1 (stereo not drawn),–,·,·,–,–,–,·,
